Measurements: ChEMBL document CHEMBL1221254, “Succinic acid amides as P2-P3 replacements for inhibitors of interleukin-1beta converting enzyme (ICE or caspase 1)” (Bioorg Med Chem Lett, 2010)

Columns and labels:
[1] = Selectivity ratio of human ICE to caspase 6
[2] = target: T1, Caspase-1 (Homo sapiens, UniProt P29466); test: Inhibition of human ICE
T1 sequence (P29466 whole entry): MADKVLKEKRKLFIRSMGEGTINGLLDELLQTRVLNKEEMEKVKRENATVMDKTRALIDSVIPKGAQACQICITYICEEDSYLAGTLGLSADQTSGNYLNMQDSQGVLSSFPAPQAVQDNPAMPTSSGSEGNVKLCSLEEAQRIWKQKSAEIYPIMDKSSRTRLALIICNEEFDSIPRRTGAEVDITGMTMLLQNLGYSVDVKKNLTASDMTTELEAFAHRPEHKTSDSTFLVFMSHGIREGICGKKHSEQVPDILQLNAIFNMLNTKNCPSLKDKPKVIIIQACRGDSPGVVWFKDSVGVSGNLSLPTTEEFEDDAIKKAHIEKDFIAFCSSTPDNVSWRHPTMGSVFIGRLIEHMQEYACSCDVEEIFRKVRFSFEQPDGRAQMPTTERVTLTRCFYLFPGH

[3] = Selectivity ratio of human ICE to caspase 8
[4] = Selectivity ratio of human ICE to caspase 3
[5] = Selectivity ratio of human ICE to caspase 4
[6] = organism: Homo sapiens; test: Half life in human plasma
[7] = target: T2, Caspase-1 (Mus musculus, UniProt P29452); test: Inhibition of mouse ICE
T2 sequence (P29452 whole entry): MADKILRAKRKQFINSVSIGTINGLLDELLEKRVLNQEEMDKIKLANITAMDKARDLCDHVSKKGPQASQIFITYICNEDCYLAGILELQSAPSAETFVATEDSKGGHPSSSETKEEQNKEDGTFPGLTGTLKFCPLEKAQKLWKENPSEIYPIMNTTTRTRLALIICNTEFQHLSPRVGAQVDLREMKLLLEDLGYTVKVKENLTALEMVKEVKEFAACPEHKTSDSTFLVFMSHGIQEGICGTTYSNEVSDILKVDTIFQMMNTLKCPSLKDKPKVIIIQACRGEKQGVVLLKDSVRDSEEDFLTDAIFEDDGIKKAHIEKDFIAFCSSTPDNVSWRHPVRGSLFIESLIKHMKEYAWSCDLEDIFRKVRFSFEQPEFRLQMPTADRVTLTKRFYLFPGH

[8] = system: PBMC; test: Inhibition of LPS-induced IL1-beta production in human PBMC by ELISA; format: functional, cell-based
How it was run: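 Human PBMC were suspended in RPMI 1640 with glutamine, penicillin, streptomycin and 2% human AB serum, at 10^6 cells per well. Cells were stimulated overnight with 10 ng/mL LPS, with or without inhibitor. Mature IL-1β in the harvested medium was measured by ELISA.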

[9] = system: Mus musculus; test: Reduction of IL1-beta level in human PBMC cells xenografted SCID mouse at 3 mg/kg, iv after 2 hrs; format: functional; parameters: scale not given: the % may be the effect or the level left
How it was run: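 huSCID model: SCID mice were injected with human PBMC 15 min before the start. At time zero they received LPS at 5 mg/kg iv. Compound was given at 3 mg/kg iv, and mice were bled at 2 h.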

Row | Structure (SMILES) | Selectivity ratio [1] | IC50 [2] | Ki [2] | Selectivity ratio [3] | Selectivity ratio [4] | Selectivity ratio [5] | half-life [6] | Ki [7] | IC50 [8] | Activity [9]
1 | CC(C)[C@H](CC(=O)NCCNc1cccc(Cl)c1)C(=O)N[C@H](C=O)CC(=O)O | > 200 | 11.2 nM | 0.95 nM | > 200 | > 200 | > 200 |  |  |  | 
2 | Cc1ccc2c(c1)ncn2CCNC(=O)C[C@H](C(=O)N[C@H](C=O)CC(=O)O)C(C)C | > 200 | 15.3 nM | 4.85 nM | > 200 | > 200 | > 200 |  |  |  | 
3 | CC(C)[C@H](CC(=O)NCCn1cnc2ccccc21)C(=O)N[C@H](C=O)CC(=O)O | > 200 | 33.7 nM | 20 nM | > 200 | > 200 | > 200 |  |  |  | 
4 | CC(C)[C@H](CC(=O)NCCc1cccc2ccccc12)C(=O)N[C@H](C=O)CC(=O)O | > 200 | 5.7 nM | 0.58 nM | > 200 | > 200 | > 200 |  |  |  | 
5 | CC(C)[C@H](CC(=O)NCCc1cncc2ccccc12)C(=O)N[C@H](C=O)CC(=O)O | > 200 | 12 nM | 4.3 nM | > 200 | > 200 | > 200 |  |  |  | 
6 | CC(C)[C@H](CC(=O)N1CCCC(Oc2ccccc2)C1)C(=O)N[C@H](C=O)CC(=O)O (some centres undefined) | > 200 | 170 nM | 21.5 nM | > 200 | > 200 | > 200 |  |  |  | 
7 | CC(C)[C@H](CC(=O)N(CCOc1ccccc1)CCC(=O)O)C(=O)N[C@H](C=O)CC(=O)O | > 200 | 114 nM | 9.24 nM | > 200 | > 200 | > 200 |  |  |  | 
8 | Cc1c(CCNC(=O)C[C@H](C(=O)N[C@H](C=O)CC(=O)O)C(C)C)c2ccccc2n1C | > 200 | 42.5 nM | 0.9 nM | > 200 | > 200 | > 200 |  |  |  | 
9 | Cc1cc2nc(C)n(CCNC(=O)C[C@H](C(=O)N[C@H](C=O)CC(=O)O)C(C)C)c2cc1C | > 200 | 9.18 nM | 1.26 nM | > 200 | > 200 | > 200 |  |  |  | 
10 | CC(C)[C@H](CC(=O)NCCC(=O)c1ccccc1)C(=O)N[C@H](C=O)CC(=O)O | > 200 | 398 nM | 118 nM | > 200 | > 200 | > 200 |  |  |  | 
11 | CC(C)[C@H](CC(=O)NCCc1ccnc2ccccc12)C(=O)N[C@H](C=O)CC(=O)O | > 200 | 4.77 nM | 1.31 nM | > 200 | > 200 | > 200 |  |  |  | 
12 | COc1ccc(CCCNC(=O)C[C@H](C(=O)N[C@H](C=O)CC(=O)O)C(C)C)cc1 | > 200 | 410 nM | 70.9 nM | > 200 | > 200 | > 200 |  |  |  | 
13 | CC(C)[C@H](CC(=O)NCCOc1ccccc1)C(=O)N[C@H](C=O)CC(=O)O | > 200 | 539 nM | 16.9 nM | > 200 | > 200 | > 200 |  |  |  | 
14 | CCC(C)O[C@H]1OC(=O)C[C@@H]1NC(=O)[C@@H](CC(=O)NCCc1cccc2ncccc12)C(C)C (some centres undefined) | > 200 |  |  | > 200 | > 200 | > 200 | 7.7 h |  |  | 
15 | Cc1nc2ccccc2n1CCNC(=O)C[C@H](C(=O)N[C@H](C=O)CC(=O)O)C(C)C |  | 23.8 nM |  |  |  |  |  | 18.7 nM | 2900 nM | 68%
16 | Cc1[nH]c2ccccc2c1CCNC(=O)C[C@H](C(=O)N[C@H](C=O)CC(=O)O)C(C)C |  | 18 nM | 1.29 nM |  |  |  |  | 13.4 nM | 1500 nM | 54%

Row | Structure (SMILES) | Selectivity ratio [1] | IC50 [2] | Ki [2] | Selectivity ratio [3] | Selectivity ratio [4] | Selectivity ratio [5] | half-life [6] | Ki [7] | IC50 [8] | Activity [9]
17 | CC(C)[C@H](CC(=O)N1CCN(c2ccccc2)CC1)C(=O)N[C@H](C=O)CC(=O)O | > 200 | 7810 nM | 1020 nM | > 200 | > 200 | > 200 |  |  |  | 
18 | CC(C)[C@H](CC(=O)NCCc1c[nH]c2ccccc12)C(=O)N[C@H](C=O)CC(=O)O | > 200 | 23.1 nM | 5.02 nM | > 200 | > 200 | > 200 |  |  |  | 
19 | CC(C)[C@H](CC(=O)NCCc1cc(N(C)C)nc2ccccc12)C(=O)N[C@H](C=O)CC(=O)O | > 200 | 3.61 nM | 3 nM | > 200 | > 200 | > 200 |  |  |  | 
20 | CCO[C@H]1OC(=O)C[C@@H]1NC(=O)[C@@H](CC(=O)NCCc1cccc2ncccc12)C(C)C | > 200 |  |  | > 200 | > 200 | > 200 | 4.3 h |  |  | 
21 | CC(C)[C@H](CC(=O)NCCc1c[nH]c2ccc(F)cc12)C(=O)N[C@H](C=O)CC(=O)O | > 200 | 37 nM | 7.9 nM | > 200 | > 200 | > 200 |  |  |  | 
22 | CCC(C)O[C@@H]1OC(=O)C[C@@H]1NC(=O)[C@@H](CC(=O)NCCc1cccc2ncccc12)C(C)C (some centres undefined) | > 200 |  |  | > 200 | > 200 | > 200 | 3.9 h |  |  | 
23 | CC(C)[C@H](CC(=O)NCCc1cccc2ncccc12)C(=O)N[C@H]1CC(=O)O[C@H]1OC1CCCC1 | > 200 |  |  | > 200 | > 200 | > 200 | 15.7 h |  |  | 
24 | CC(C)[C@H](CC(=O)NCCc1cccc2nc(OCCN(C)C)ccc12)C(=O)N[C@H](C=O)CC(=O)O | > 200 | 102 nM | 16.7 nM | > 200 | > 200 | > 200 |  |  |  | 
25 | O=C[C@H](CC(=O)O)NC(=O)[C@@H]1CCCN2C(=O)CC[C@H](NC(=O)c3nccc4ccccc34)C(=O)N12 [VRT-18858] |  | 3.4 nM | 0.6 nM |  |  |  |  | 7 nM | 380 nM | 62%
26 | CC(=O)N[C@@H](Cc1ccc(O)cc1)C(=O)N[C@H](C(=O)N[C@@H](C)C(=O)N[C@H](C=O)CC(=O)O)C(C)C | > 200 | 17 nM | 0.7 nM | > 200 | > 200 | > 200 |  | 9 nM | 1200 nM | 69%
27 | CC(C)[C@H](CC(=O)NCCn1c(-c2cccnc2)nc2ccccc21)C(=O)N[C@H](C=O)CC(=O)O | > 200 | 26.5 nM | 3.85 nM | > 200 | > 200 | > 200 |  |  |  | 
28 | CC(C)[C@H](CC(=O)N(CCOc1ccccc1)C(C)C)C(=O)N[C@H](C=O)CC(=O)O | > 200 | 584 nM | 100 nM | > 200 | > 200 | > 200 |  |  |  | 
29 | Cc1cc2ncn(CCNC(=O)C[C@H](C(=O)N[C@H](C=O)CC(=O)O)C(C)C)c2cc1C | > 200 | 14.5 nM | 2.81 nM | > 200 | > 200 | > 200 |  |  |  | 
30 | CC(C)[C@H](CC(=O)NCCc1cccc2ncccc12)C(=O)N[C@H](C=O)CC(=O)O |  | 5.81 nM | 1.81 nM |  |  |  |  | 14.4 nM | 650 nM | 52%
31 | CC(C)[C@H](CC(=O)NCCCc1ccccc1)C(=O)N[C@H](C=O)CC(=O)O | > 200 |  |  | > 200 | > 200 | > 200 |  |  |  | 
32 | CC(C)[C@H](CC(=O)NCCn1ccc2ccccc21)C(=O)N[C@H](C=O)CC(=O)O | > 200 | 45.3 nM | 4.03 nM | > 200 | > 200 | > 200 |  |  |  | 
